Results published in ChEMBL document CHEMBL1148054, “Chemical and bioactive constituents from Zanthoxylum simulans” (J Nat Prod, 1994).

How the values were obtained:
HL-60 [1] = assay: Induction of terminal cell differentiation in human HL60 cells assessed as inhibition of [3H]thymidine incorporation at 30.7 uM after 4 days; type: functional; set-up: scale not given: the % may be the effect or the level left
Summary of the method: (§1)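 HL-60 cells were kept in RPMI 1640 with 5% heat-inactivated calf serum and penicillin/streptomycin at 37° under 5% CO2. Log-phase cells were diluted to 1.2×10^5 cells/ml and preincubated 18 h. Samples were added in DMSO (final 0.1%; vehicle controls matched) for 4 days. Aliquots then got 0.5 μCi/ml [3H]thymidine for 16 h more, were harvested and scintillation-counted. % incorporation per 10^6 cells = sample DPM / DMSO-control DPM.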

SK-MEL = assay: Cytotoxicity against human SK-MEL cells; type: functional; conditions: read-out: ED50 (the source's name)
Summary of the method: (§2)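 Cultured human cancer lines and murine P-388 cells. Complete dose-response data from at least five concentrations of test substance, each tested in duplicate.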

HL-60 [2] = assay: Induction of terminal cell differentiation in human HL60 cells at 15.4 uM after 4 days by NBT reduction assay; type: functional
Summary of the method: (§3)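 Log-phase HL-60 cells (RPMI 1640, 5% heat-inactivated calf serum, 37°, 5% CO2) were diluted to 1.2×10^5 cells/ml, preincubated 18 h, then treated 4 days with samples in DMSO (final 0.1%; DMSO controls). 10^6 cells were mixed 1:1 with fresh PBS holding 2 mg/ml NBT and 5 μg/ml TPA, 1 h at 37°. Formazan-positive cells were counted microscopically as % NBT-positive.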

HL-60 [3] = assay: Induction of terminal cell differentiation in human HL60 cells assessed as naphthol AS-D chloroacetate esterase activity at 3.8 uM after 4 days; type: functional
Summary of the method: (§4)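 HL-60 cells were grown in RPMI 1640 with 5% heat-inactivated calf serum at 37°, 5% CO2. They were diluted to 1.2×10^5 cells/ml, preincubated 18 h, then exposed 4 days to DMSO-dissolved samples (final DMSO 0.1%, matched vehicle controls). Specific esterase (naphthol AS-D chloroacetate) was scored cytochemically with a commercial kit as the percentage of differentiated cells.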

[4] = Antiplatelet activity against rabbit platelet assessed as inhibition of arachidonic acid-induced platelet aggregation at 100 ug/ml; type: functional; conditions: Oryctolagus cuniculus
HL-60 [5] = assay: Induction of cell differentiation in human HL60 cells assessed as alpha naphthyl esterase activity at 61.5 uM after 4 days; type: functional
Summary of the method: (§5)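 HL-60 cells in RPMI 1640 with 5% heat-inactivated calf serum at 37° under 5% CO2. Log-phase cells diluted to 1.2×10^5 cells/ml and preincubated 18 h, then samples added in DMSO (final 0.1%, DMSO controls). Cells scored after 4 days.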

[6] = Cytotoxicity against human multidrug-resistant KBV1 cells in presence of vinblastine; type: functional; conditions: KB-V1, read-out: ED50 (the source's name); summary of the method: as §2
HL-60 [7] = assay: Induction of terminal cell differentiation in human HL60 cells assessed as naphthol AS-D chloroacetate esterase activity at 7.7 uM after 4 days; type: functional; summary of the method: as §4
HL-60 [8] = assay: Induction of terminal cell differentiation in human HL60 cells assessed as inhibition of [3H]thymidine incorporation at 61.5 uM after 4 days; type: functional; set-up: scale not given: the % may be the effect or the level left; summary of the method: as §1
[9] = Cytotoxicity against human multidrug-resistant KBV1 cells in absence of vinblastine; type: functional; conditions: KB-V1, read-out: ED50 (the source's name); summary of the method: as §2
P388 = assay: Cytotoxicity against mouse P388 cells; type: functional; conditions: read-out: ED50 (the source's name); summary of the method: as §2
HL-60 [10] = assay: Induction of cell differentiation in human HL60 cells assessed as alpha naphthyl esterase activity at 3.8 uM after 4 days; type: functional; summary of the method: as §5
LNCaP = assay: Cytotoxicity against human LNCAP cells; type: functional; conditions: read-out: ED50; summary of the method: as §2
ZR-75-1 = assay: Cytotoxicity against human ZR-75-1 cells; type: functional; conditions: ZR-75-1, read-out: ED50; summary of the method: as §2
HL-60 [11] = assay: Induction of terminal cell differentiation in human HL60 cells assessed as cell viability at 3.8 uM by trypan blue exclusion method; type: functional; conditions: read-out: Activity
Summary of the method: (§6)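 HL-60 cells preincubated 18 h at 1.2×10^5 cells/ml, then exposed 4 days to samples in DMSO (final 0.1%). Viability by trypan blue exclusion: viable/(viable+dead)×100. Cell counts also taken after 4 days.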

HL-60 [12] = assay: Induction of cell differentiation in human HL60 cells assessed as alpha naphthyl esterase activity at 7.7 uM after 4 days; type: functional; summary of the method: as §5
HL-60 [13] = assay: Induction of terminal cell differentiation in human HL60 cells assessed as naphthol AS-D chloroacetate esterase activity at 61.5 uM after 4 days; type: functional; summary of the method: as §4
HT-1080 = assay: Cytotoxicity against human HT1080 cells; type: functional; conditions: read-out: ED50 (the source's name); summary of the method: as §2
HL-60 [14] = assay: Induction of terminal cell differentiation in human HL60 cells assessed as naphthol AS-D chloroacetate esterase activity at 15.4 uM after 4 days; type: functional; summary of the method: as §4
HL-60 [15] = assay: Induction of terminal cell differentiation in human HL60 cells at 61.5 uM after 4 days by NBT reduction assay; type: functional; summary of the method: as §3
Col2 = assay: Cytotoxicity against human Col2 cells; type: functional; conditions: read-out: ED50 (the source's name); summary of the method: as §2
HL-60 [16] = assay: Induction of terminal cell differentiation in human HL60 cells at 3.8 uM after 4 days by NBT reduction assay; type: functional; summary of the method: as §3
HL-60 [17] = assay: Induction of terminal cell differentiation in human HL60 cells assessed as cell viability at 7.7 uM by trypan blue exclusion method; type: functional; conditions: read-out: Activity; summary of the method: as §6
KB = assay: Cytotoxicity against human KB cells; type: functional; conditions: read-out: ED50 (the source's name); summary of the method: as §2
HL-60 [18] = assay: Induction of terminal cell differentiation in human HL60 cells assessed as cell viability at 61.5 uM by trypan blue exclusion method; type: functional; conditions: read-out: Activity; summary of the method: as §6
HL-60 [19] = assay: Induction of cell differentiation in human HL60 cells assessed as alpha naphthyl esterase activity at 15.4 uM after 4 days; type: functional; summary of the method: as §5
HL-60 [20] = assay: Induction of terminal cell differentiation in human HL60 cells assessed as cell viability at 30.7 uM by trypan blue exclusion method; type: functional; conditions: read-out: Activity; summary of the method: as §6
[21] = Cytotoxicity against human U373 cells; type: functional, U-373MG ATCC; conditions: U373 MG, read-out: ED50; summary of the method: as §2
HL-60 [22] = assay: Induction of terminal cell differentiation in human HL60 cells assessed as inhibition of [3H]thymidine incorporation at 3.8 uM after 4 days; type: functional; set-up: scale not given: the % may be the effect or the level left; summary of the method: as §1
HL-60 [23] = assay: Induction of terminal cell differentiation in human HL60 cells assessed as cell viability at 15.4 uM by trypan blue exclusion method; type: functional; conditions: read-out: Activity; summary of the method: as §6
[24] = Antiplatelet activity against rabbit platelet assessed as inhibition of collagen-induced platelet aggregation at 100 ug/ml; type: functional; conditions: Oryctolagus cuniculus
HL-60 [25] = assay: Induction of terminal cell differentiation in human HL60 cells assessed as inhibition of [3H]thymidine incorporation at 7.7 uM after 4 days; type: functional; set-up: scale not given: the % may be the effect or the level left; summary of the method: as §1
[26] = Antiplatelet activity against rabbit platelet assessed as inhibition of platelet activating factor-induced platelet aggregation at 100 ug/ml; type: functional; conditions: Oryctolagus cuniculus
HL-60 [27] = assay: Induction of terminal cell differentiation in human HL60 cells assessed as inhibition of [3H]thymidine incorporation at 15.4 uM after 4 days; type: functional; set-up: scale not given: the % may be the effect or the level left; summary of the method: as §1
[28] = Cytotoxicity against human BC1 cells; type: functional; conditions: read-out: ED50 (the source's name); summary of the method: as §2
HL-60 [29] = assay: Induction of terminal cell differentiation in human HL60 cells at 30.7 uM after 4 days by NBT reduction assay; type: functional; summary of the method: as §3
HL-60 [30] = assay: Induction of terminal cell differentiation in human HL60 cells at 7.7 uM after 4 days by NBT reduction assay; type: functional; summary of the method: as §3
A-431 = assay: Cytotoxicity against human A431 cells; type: functional; conditions: read-out: ED50 (the source's name); summary of the method: as §2
Lu1 = assay: Cytotoxicity against human Lu1 cells; type: functional; conditions: read-out: ED50 (the source's name); summary of the method: as §2
HL-60 [31] = assay: Induction of terminal cell differentiation in human HL60 cells assessed as naphthol AS-D chloroacetate esterase activity at 30.7 uM after 4 days; type: functional; summary of the method: as §4
HL-60 [32] = assay: Induction of cell differentiation in human HL60 cells assessed as alpha naphthyl esterase activity at 30.7 uM after 4 days; type: functional; summary of the method: as §5

## CC(C)C(=O)CCC1(C)C=Cc2c(c3ccccc3n(C)c2=O)O1 (stereo unspecified)
HL-60 [1]
  Activity: 0%
SK-MEL
  EC50: 36.6 µM
HL-60 [2]
  Activity: 8%
HL-60 [3]
  Activity: 5.5%
[4]
  inhibition at 100 µg/mL: 100%
HL-60 [5]
  Activity: 48.9%
[6]
  EC50: 4 µM
HL-60 [7]
  Activity: 6.5%
HL-60 [8]
  Activity: 31.6%
[9]
  EC50: 24.3 µM
P388
  EC50: 9.8 µM
HL-60 [10]
  Activity: 5%
LNCaP
  EC50: > 60 µM
ZR-75-1
  EC50: 11.1 µM
HL-60 [11]
  viability at 3.8 µM: 97%
HL-60 [12]
  Activity: 5%
HL-60 [13]
  Activity: 5%
HT-1080
  EC50: > 60 µM
HL-60 [14]
  Activity: 8%
HL-60 [15]
  Activity: 53.1%
Col2
  EC50: > 60 µM
HL-60 [16]
  Activity: 5.5%
HL-60 [17]
  viability at 7.7 µM: 98%
KB
  EC50: 46.4 µM
HL-60 [18]
  viability at 61.5 µM: 85%
HL-60 [19]
  Activity: 5.5%
HL-60 [20]
  viability at 30.7 µM: 96%
[21]
  EC50: > 60 µM
HL-60 [22]
  Activity: 0%
HL-60 [23]
  viability at 15.4 µM: 98%
[24]
  inhibition at 100 µg/mL: 83.9%
HL-60 [25]
  Activity: 0%
[26]
  inhibition at 100 µg/mL: 100%
HL-60 [27]
  Activity: 0%
[28]
  EC50: > 60 µM
HL-60 [29]
  Activity: 9.9%
HL-60 [30]
  Activity: 4.5%
A-431
  EC50: > 60 µM
Lu1
  EC50: > 60 µM
HL-60 [31]
  Activity: 9.4%
HL-60 [32]
  Activity: 12.22%
